The values that follow come from article PMC7357173 (Toxicological Sciences, 2020).

Holding throughout (assay type): cell-based, human
In series [1] the test system is HepG2 cells. Briefly: Phospholipidosis. The conditions noted are these: HepG2, 24 h. Summed up: (§1)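 High-content imaging of HepG2 seeded at 10 000 (24 h) or 12 500 (6, 1 h) cells/well and adhered overnight. Triplicate wells at 8 concentrations, 0.5% DMSO. Mito-mass stained with a mitochondria-specific fluorescent dye; PLD detected by a dye conjugating to phospholipids. Cells fixed in 4% formaldehyde with Hoechst 33342 where required. Eight fields imaged per well (10×); intensity compared against vehicle wells.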

The test system of series [2] is HepG2 cells. Briefly: Glutathione content.
Series [3] relates to HepG2 cells. Briefly: Cellular stress panel as a whole. The conditions noted are these: for bioactivity group: HepG2 cellular stress panel. Summed up: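 HepG2 exposed 1, 6 or 24 h to 8 nominal concentrations (0.5% DMSO), one run, 3 technical replicates each. Per-plate raw values divided by the median control and log2-transformed; concentrations log10-transformed. Bayesian fit with a Student's t (5 df) replicate model and well-position scale term. PoD found by linear interpolation; CDS is the fraction of 10 000 samples yielding a PoD.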

Series [4] deals with HepG2 cells. Briefly: Cellular ATP. In a few lines: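 HepG2 in supplemented MEM (10% FBS), kept below 85% confluence and ≤8 passages. Treated with 8-point dilutions from DMSO stocks (0.5% DMSO final) at 37°C, 5% CO2. Cellular ATP read by CellTiterGlo luminescence, normalized to vehicle wells as fold change. Run once, triplicate wells per concentration. PoD taken from Bayesian concentration–response fits.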

Another series relates to IL-8. Briefly: IL-8 secretion, ELISA of HepG2 supernatants. The conditions noted are these: HepG2, 24 h. In a few lines: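 HepG2 grown and exposed as for the other assays: 8 concentrations from DMSO stocks, 0.5% DMSO final, 37°C, 5% CO2, triplicate wells, one run. 50 µl of supernatant collected after the incubation and assayed for IL-8 by ELISA kit. Values divided by the plate median control, log2-transformed and fitted by Bayesian concentration–response modelling to give PoD.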

Series [5] deals with HepG2 cells. Briefly: Mitochondrial mass. The conditions noted are these: HepG2, 1, 6 and 24 h; subcytotoxic PoD. In a few lines: as §1
Series [6] has as its system HepG2 cells. Briefly: Oxygen consumption rate. Summed up: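 HepG2 seeded at 16 000 cells/well, attached overnight, then treated 1, 6 or 24 h; the final 60 min was in unbuffered DMEM (10 mM glucose, 30 mM NaCl, 1 mM pyruvate, 2 mM L-alanyl-glutamine, pH 7.4, 37°C). Four baseline and six post-compound reads (3-min mix, 4-min read). Then oligomycin 1 μM, FCCP 0.5 μM and rotenone/antimycin A 1 μM each. Values baseline-normalized and corrected for nonmitochondrial OCR.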

The test system of series [7] is HepG2 cells. Briefly: Mitochondrial ROS. As to conditions: HepG2, all timepoints, highest concentration.

Counter-ions that a name gives are not always drawn.

On to `O=c1ccc2ccccc2o1` [Coumarin], for which, in the series with HepG2 cells [1], the change in phospholipidosis result is reported as “decrease”. In addition, the change in glutathione result with HepG2 cells [2] (HepG2, 24 h) is on record as “increase”. In addition, in the series on HepG2 cells [3] (HepG2, around the top concentration tested), the “all PoDs of the panel” value is reported as about 1000 µM. In the series with HepG2 cells [3], this compound displayed a bioactivity group of 1. Also, the “change in cellular ATP (lowest PoD)” value with HepG2 cells [4] (HepG2, 6 and 24 h) is “decrease”. In the series on IL-8, the “change in IL-8” value is reported as “decrease”.

For the compound `O=C(O)Cc1ccccc1Nc1c(Cl)cccc1Cl` [Diclofenac, Diclofenac sodium salt], the “estimated plasma Cmax compared with minimum PoD” value in the series on HepG2 cells [3] (total Cmax of Table 2 vs nominal in vitro PoD) was “approximately one order of magnitude below the lowest PoD”.

As for `COc1cccc2c1C(=O)c1c(O)c3c(c(O)c1C2=O)C[C@@](O)(C(=O)CO)C[C@@H]3O[C@H]1C[C@H](N)[C@H](O)[C@H](C)O1` [Doxorubicin, Doxorubicin hydrochloride], the “change in mitochondrial mass” value in the series on HepG2 cells [5] is recorded as “increases”. The change in glutathione result is on record as “Increases” with HepG2 cells [2] (HepG2, 1 h) and “loss” in the series on HepG2 cells [2] (HepG2, 24 h). For the same compound, the “change in cellular ATP” value in the series with HepG2 cells [4] (HepG2, 6 h) is listed as “increases”; in the series with HepG2 cells [4] (HepG2, 24 h) it was “loss”.

Take `NC(=O)c1cccnc1` [Niacinamide, Nicotinamide]: the “change in IL-8” value with IL-8 is recorded as “small but appreciable decrease”.

As to `OCCOc1ccccc1` [Phenoxyethanol, 2-Phenoxyethanol], the “concentration-responses among all 36 biomarkers” value in the series on HepG2 cells [3] (HepG2, up to 1000 µM) is given as “no concentration-responses could be detected”.

Consider `CCc1ccc(CCOc2ccc(CC3SC(=O)NC3=O)cc2)nc1` (stereo not drawn) [Pioglitazone, Pioglitazone hydrochloride], for which the “change in OCR and reserve capacity” value is reported as “increase” with HepG2 cells [6] (HepG2, concentrations between 40 and 100 µM); “decrease” with HepG2 cells [6] (HepG2, concentrations up to 10 µM).

In the series with HepG2 cells [3], `C[S+]([O-])CCCCN=C=S` [Sulforaphane, L-Sulforaphane] returned a bioactivity group of 3.

On to `Oc1cc(Cl)ccc1Oc1ccc(Cl)cc1Cl` [Triclosan], for which the “increase in mitochondrial superoxide (MitoROS)” value in the series with HepG2 cells [7] is on record as 2- to 4 fold. For the same compound, the “change in cellular ATP” value is recorded as “increase” with HepG2 cells [4] (HepG2, 6 h) and “reduction” in the series with HepG2 cells [4] (HepG2, 24 h).

Regarding `Cc1c(C)c2c(c(C)c1O)CCC(C)(COc1ccc(CC3SC(=O)NC3=O)cc1)O2` (stereo not drawn) [Troglitazone], in the series on HepG2 cells [6] (HepG2, two highest concentrations (40 and 100 µM)), the “effect on OCR” value is given as “reduced the OCR near to zero”.
